Assay [1] in a line: DPPH˙ radical scavenging assay. As to conditions: read-out: DPPH˙ scavenging activity (EC50); 37 °C 30 min, OD 540 nm; mean ± SD. In a few lines:
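Assay mixtures were 50 μL DPPH˙ working solution in ethanol plus 50 μL test compound in DMSO (sample solutions 0.02–20 mM). Ethanol replaced DPPH˙ in sample-control and blank wells. Mixtures were incubated at 37 °C for 30 min and read at OD 540 nm, in triplicate. Scavenging rate was calculated by formula. EC50 was derived by nonlinear regression from three independent experiments.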

For the next assay, the system named is L02 cells. As to the kind of experiment: MTT assay for H2O2-treated L02 cells. In kind it is cell-based. As to conditions: Homo sapiens, L02, read-out: L02 cell viability after H2O2. A digest of the protocol:
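Cells were grown in RPMI-1640 with 10% FBS at 37 °C, 5% CO2. PC12 cells were seeded at 5 × 10^5 cells per mL and incubated 16 h; L02 cells at 1 × 10^5 cells per mL, 24 h. Test compound (final 10 μM, from 20 mM DMSO stock) or DMSO was added for 0.5 h. Then 10 μL H2O2 (1 mM in medium) or medium was added for 2 h, followed by MTT for 4 h.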
For orientation: Tetrazolium assays rely on reduction of a dye to a coloured formazan, in cell work by metabolically active cells.

The record followed here is article PMC9051925 (RSC Advances, 2020).

For `O=C(O)c1cc(O)c(O)c(O)c1` [GA, gallic acid], in assay [1], the concentration for a half-maximal effect (EC50) turned out to be 50 ± 10 µM. The viability at 10 µM with L02 cells worked out at 37.8%.

As to `O=C1O[C@H]([C@@H](O)CO)C(O)=C1O` [VC, vitamin C], in assay [1], the concentration for a half-maximal effect (EC50) amounted to 230 ± 90 µM.

The EC50 is the concentration giving half of the maximal effect. The viability is a per cent measure of how many cells are alive, often set against a control.
